This assay deals with Radical scavenging activity. The assay can be described thus: Antioxidant activity assessed as ability to scavenge hydroxyl radicals by ABTS competition assay. The class given is functional. The gist of the method:
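Hydroxyl radical scavenging in ethanolic medium by ABTS competition. Hydroxyl radicals oxidize ABTS to the stable ABTS•+ cation radical, read by absorbance at 405 nm. IC50 is the compound concentration giving a 50% reduction in ABTS•+.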

The values below come from ChEMBL document CHEMBL1145350, “Solid-phase synthesis of quinol fatty alcohols, design of N/O-substituted quinol fatty alcohols and comparative activities on axonal growth” (Bioorg Med Chem Lett, 2006).

Structures are written as SMILES.

Usually IC50 stands for the concentration at which inhibition is half-maximal.

Consider `COc1ccc(OC)c(CCCCCCCCCCCCCCCO)c1`, for which the IC50 is over 10000 µM.
The same measure for `Cc1c(C)c2c(c(C)c1O)CCC(C)(C(=O)O)O2` (configuration not stated) [TROLOX]: 600 µM.
